# Source: ChEMBL document CHEMBL1154440, “Design and synthesis of 2-(2,6-dibromophenyl)-3-heteroaryl-1,3-thiazolidin-4-ones as anti-HIV agents” (Eur J Med Chem, 2008)
# Active and inactive are the calls of the source. The calls are words filed in the database; no cut-off is given here.
# Legend:
# [1] = Selectivity index, ratio of CC50 for human MT4 cells to EC50 for HIV1 3B; format: toxicity, cell-based; details: read-out: Ratio CC50/EC50
# Outline: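 Selectivity index is CC50/EC50. CC50 comes from the viable-cell count in mock-infected MT-4 cells.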
# [2] = Selectivity index, ratio of CC50 for human CEM cells to EC50 for HIV1 3B; format: toxicity, cell-based, CCRF-CEM; details: read-out: Ratio CC50/EC50
# [3] = tested on: Human immunodeficiency virus 2; assay: Antiviral activity against HIV2 ROD replication in human MT4 cells assessed as inhibition of virus-induced cytopathic effect at subtoxic concentration after 5 days by tetrazolium-based colorimetric assay; format: functional, organism-based
# [4] = tested on: Human immunodeficiency virus 2; assay: Antiviral activity against HIV2 ROD replication in human CEM cells assessed as inhibition of virus-induced syncytium formation at subtoxic concentration after 4 days; details: CCRF-CEM
# [5] = tested on: Human immunodeficiency virus 1; assay: Antiviral activity against HIV1 3B replication in human MT4 cells assessed as inhibition of virus-induced cytopathic effect after 5 days by tetrazolium-based colorimetric assay; format: functional, organism-based; details: Human immunodeficiency virus 1, 3B, MT4, 120 h
# [6] = Cytotoxicity against human MT4 cells by MTT assay; format: cell-based
# Outline: (§1)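 CC50 was measured in parallel with the antiviral assays. It is the compound concentration that reduced by 50% the number of viable cells in mock-infected MT-4 or CEM cultures.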
# [7] = molecular target: Human immunodeficiency virus type 1 reverse transcriptase (Human immunodeficiency virus 1) (UniProt Q72547); assay: Inhibition of HIV1 reverse transcriptase at 100 ug/ml after 1 hr by microtiter plate ELISA
# Outline: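 Nonradioactive kit ELISA. HIV-1 RT, template/primer and biotin- and DIG-labelled dNTPs were incubated in lysis buffer with or without inhibitor for 1 h at 37 °C. Product was captured on streptavidin and detected with anti-DIG-peroxidase and ABTS substrate. Absorbance at 405 nm is proportional to RT activity.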
# [8] = Cytotoxicity against human CEM cells by MTT assay; format: cell-based; details: CEM cells (CCRF-CEM); outline: as §1
# [9] = tested on: Human immunodeficiency virus 1; assay: Antiviral activity against HIV1 3B replication in human CEM cells assessed as inhibition of virus-induced syncytium formation after 4 days; details: Human immunodeficiency virus 1, 3B, CCRF-CEM, 96 h
structure (smiles),measurement,setting,value
Fc1cccc(F)c1C1SCc2nc3ccccc3n21 (centres undefined) [THIAZOLOBENZIMIDAZOLE],selectivity ratio,[1],54.5
same,selectivity ratio,[2],45
same,Activity,[3],inactive
same,Activity,[4],inactive
O=C1CSC(c2c(Br)cccc2Br)N1c1ccccn1 (centres undefined),EC50,[5],0.22 µM
same,CC50,[6],13.1 µM
same,selectivity ratio,[1],60
same,inhibition,[7],85.2%
same,CC50,[8],17.1 µM
same,selectivity ratio,[2],66
same,Activity,[3],inactive
same,EC50,[9],0.27 µM
same,Activity,[4],inactive
Cc1nc(N2C(=O)CSC2c2c(Br)cccc2Br)ccc1Br (centres undefined),EC50,[5],1.03 µM
same,CC50,[6],98 µM
same,selectivity ratio,[1],96
same,inhibition,[7],61.4%
same,CC50,[8],98 µM
same,selectivity ratio,[2],53
same,Activity,[3],inactive
same,EC50,[9],1.83 µM
same,Activity,[4],inactive
Cc1ccnc2c1NC(=O)c1cccnc1N2C1CC1 [NEVIRAPINE],EC50,[5],0.05 µM
same,CC50,[6],> 50 µM
same,selectivity ratio,[1],> 1000
same,CC50,[8],> 4 µM
same,selectivity ratio,[2],> 370
same,Activity,[3],inactive
same,EC50,[9],0.01 µM
same,Activity,[4],inactive
O=C1CSC(c2c(Br)cccc2Br)N1c1nccs1 (centres undefined),EC50,[5],0.5 µM
same,CC50,[6],109 µM
same,selectivity ratio,[1],218
same,inhibition,[7],69.5%
same,CC50,[8],109 µM
same,selectivity ratio,[2],194
same,Activity,[3],inactive
same,EC50,[9],0.56 µM
same,Activity,[4],inactive
O=C1CSC(c2c(Br)cccc2Br)N1c1ncccn1 (centres undefined),EC50,[5],0.24 µM
same,CC50,[6],172 µM
same,selectivity ratio,[1],687
same,inhibition,[7],100%
same,CC50,[8],179 µM
same,selectivity ratio,[2],769
same,Activity,[3],inactive
same,EC50,[9],0.23 µM
same,Activity,[4],inactive
O=C1CSC(c2c(Br)cccc2Br)N1Cc1ccco1 (centres undefined),EC50,[5],0.21 µM
same,CC50,[6],36.4 µM
same,selectivity ratio,[1],171
same,inhibition,[7],99%
same,CC50,[8],36.6 µM
same,selectivity ratio,[2],200
same,Activity,[3],inactive
same,EC50,[9],0.18 µM
same,Activity,[4],inactive
O=C1CSC(c2c(Br)cccc2Br)N1Cc1cccs1 (centres undefined),EC50,[5],0.58 µM
same,CC50,[6],34.6 µM
same,selectivity ratio,[1],59
same,inhibition,[7],84.3%
same,CC50,[8],35.6 µM
same,selectivity ratio,[2],59
same,Activity,[3],inactive
same,EC50,[9],0.6 µM
same,Activity,[4],inactive
O=C1CSC(c2c(Br)cccc2Br)N1c1cccc(C(F)(F)F)n1 (centres undefined),EC50,[5],4.56 µM
same,CC50,[6],30 µM
same,selectivity ratio,[1],7
same,inhibition,[7],23.9%
same,CC50,[8],29.8 µM
same,selectivity ratio,[2],8
same,Activity,[3],inactive
same,EC50,[9],3.96 µM
same,Activity,[4],inactive
Cc1cc(N2C(=O)CSC2c2c(Br)cccc2Br)nc(C)n1 (centres undefined),EC50,[5],5.21 µM
same,CC50,[6],33.4 µM
same,selectivity ratio,[1],6
same,inhibition,[7],66.4%
same,CC50,[8],33.5 µM
same,selectivity ratio,[2],7
same,Activity,[3],inactive
same,EC50,[9],4.67 µM
same,Activity,[4],inactive
Cc1ccnc(N2C(=O)CSC2c2c(Br)cccc2Br)n1 (centres undefined),EC50,[5],0.04 µM
same,CC50,[6],33.9 µM
same,selectivity ratio,[1],757
same,inhibition,[7],100%
same,CC50,[8],36.3 µM
same,selectivity ratio,[2],930
same,Activity,[3],inactive
same,EC50,[9],0.04 µM
same,Activity,[4],inactive
Cc1nc(N2C(=O)CSC2c2c(Br)cccc2Br)nc(C)c1C (centres undefined),EC50,[5],0.06 µM
same,CC50,[6],227 µM
same,selectivity ratio,[1],3720
same,inhibition,[7],100%
same,CC50,[8],> 273 µM
same,selectivity ratio,[2],> 5020
same,Activity,[3],inactive
same,EC50,[9],0.06 µM
same,Activity,[4],inactive
Cc1cccc(N2C(=O)CSC2c2c(Br)cccc2Br)n1 (centres undefined),EC50,[5],0.09 µM
same,CC50,[6],233 µM
same,selectivity ratio,[1],2660
same,inhibition,[7],79.5%
same,CC50,[8],233 µM
same,selectivity ratio,[2],2950
same,Activity,[3],inactive
same,EC50,[9],0.08 µM
same,Activity,[4],inactive
Cc1cc(C(F)(F)F)nc(N2C(=O)CSC2c2c(Br)cccc2Br)n1 (centres undefined),EC50,[5],0.32 µM
same,CC50,[6],32.6 µM
same,selectivity ratio,[1],99
same,inhibition,[7],85.4%
same,CC50,[8],59.3 µM
same,selectivity ratio,[2],161
same,Activity,[3],inactive
same,EC50,[9],0.36 µM
same,Activity,[4],inactive
Cc1cc(-c2ccccc2)nc(N2C(=O)CSC2c2c(Br)cccc2Br)n1 (centres undefined),EC50,[5],> 8.65 µM
same,CC50,[6],184 µM
same,selectivity ratio,[1],< 21
same,inhibition,[7],17.8%
same,Activity,[3],inactive
same,Activity,[4],inactive
O=C1CSC(c2c(Br)cccc2Br)N1Cc1ccccn1 (centres undefined),EC50,[5],0.84 µM
same,CC50,[6],174 µM
same,selectivity ratio,[1],209
same,inhibition,[7],97.6%
same,CC50,[8],117 µM
same,selectivity ratio,[2],283
same,Activity,[3],inactive
same,EC50,[9],0.63 µM
same,Activity,[4],inactive
Cc1cc(C)nc(N2C(=O)CSC2c2c(Br)cccc2Br)n1 (centres undefined),inhibition,[7],100%
Clc1cccc(Cl)c1C1SCc2nc3ccccc3n21 (centres undefined),selectivity ratio,[1],16
same,Activity,[3],inactive
same,Activity,[4],inactive
